This note sets out measurements from ChEMBL document CHEMBL3758165, “In vitro interactions between anidulafungin and nonsteroidal anti-inflammatory drugs on biofilms of Candida spp” (2016).

Common to all, as to type: functional
Test [1] has as its system Meyerozyma guilliermondii. As to the kind of experiment: Antibiofilm activity against Candida guilliermondii a83 by two dimensional checkerboard dilution method. The procedure, abridged: (§1)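 Biofilms grown on sterilized PVC disks: 1·10^6 cfu/ml Candida cells adhered for 1.5 h at 37 °C with shaking, washed with PBS, then matured 48 h at 37 °C in RPMI 1640 (MOPS, pH 7). Preformed biofilms were washed and exposed to drug, alone or in two-dimensional checkerboard combination, in RPMI 1640 for 24 h at 37 °C on a rocker.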

Test [2] relates to Meyerozyma guilliermondii. Description: Antibiofilm activity against Candida guilliermondii ATCC 6260 at 0.2 mM after 24 hrs by XTT reduction assay relative to control. Also on record: scale not given: the % may be the effect or the level left. The procedure, abridged:
as §1

The test system of test [3] is Meyerozyma guilliermondii. As to the kind of experiment: Potentiation of anidulafungin-induced antibiofilm activity against Candida guilliermondii a410 assessed as anidulafungin-fractional inhibitory concentration index by two dimensional checkerboard dilution method. The method in brief:
(§2)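 Biofilms grown on PVC disks: 1·10^6 cfu/ml in RPMI 1640 (MOPS, pH 7), 1.5 h adhesion at 37 °C with shaking, PBS wash, 48 h maturation at 37 °C. Preformed biofilms exposed 24 h at 37 °C to anidulafungin/NSAID checkerboard combinations in RPMI. XTT-menadione reduction read at 490 nm. SMIC = 50% metabolic reduction versus drug-free control. Triplicate runs on different days; FIC index calculated.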

Test [4] has as its system Candida albicans. Description: Antibiofilm activity against Candida albicans ATCC 90028 at 1 mM after 24 hrs by XTT reduction assay relative to control. Also on record: scale not given: the % may be the effect or the level left. The method in brief: as §1
Background: Tetrazolium dyes change colour on reduction, which living cells bring about.

Test [5] concerns Candida albicans. As to the kind of experiment: Antibiofilm activity against Candida albicans ATCC 90028 by two dimensional checkerboard dilution method in presence of anidulafungin. The procedure, abridged: as §1
In test [6] the test system is Candida albicans. As to the kind of experiment: Antibiofilm activity against Candida albicans 17a18 assessed as fractional inhibitory concentration by two dimensional checkerboard dilution method in presence of anidulafungin. The method in brief: as §2
The test system of test [7] is Nakaseomyces glabratus. As to the kind of experiment: Antibiofilm activity against Candida glabrata 18a10 by two dimensional checkerboard dilution method. The procedure, abridged:
as §1

For test [8], the system named is Candida albicans. As to the kind of experiment: Antibiofilm activity against Candida albicans ATCC 24433 at 0.1 uM to 100 mM after 48 hrs by XTT reduction assay relative to control. Also on record: scale not given: the % may be the effect or the level left. The method in brief: as §1
The subject of test [9] is Meyerozyma guilliermondii. As to the kind of experiment: Antibiofilm activity against Candida guilliermondii a83 at 0.1 uM to 100 mM after 48 hrs by XTT reduction assay relative to control. Also on record: scale not given: the % may be the effect or the level left. The method in brief:
as §1

The test system of test [10] is Nakaseomyces glabratus. As to the kind of experiment: Antibiofilm activity against Candida glabrata ATCC 15126 by two dimensional checkerboard dilution method in presence of anidulafungin. The method in brief: as §1
Test [11] relates to Nakaseomyces glabratus. Description: Antibiofilm activity against Candida glabrata ATCC 15126 assessed as fractional inhibitory concentration by two dimensional checkerboard dilution method in presence of anidulafungin. The procedure, abridged: as §2
In test [12] the test system is Candida albicans. As to the kind of experiment: Antibiofilm activity against Candida albicans ATCC 10231 by two dimensional checkerboard dilution method. The procedure, abridged:
as §1

Test [13] deals with Candida albicans. As to the kind of experiment: Antibiofilm activity against Candida albicans 17a18 by two dimensional checkerboard dilution method. The procedure, abridged: as §1
Test [14] concerns Candida albicans. Description: Antibiofilm activity against Candida albicans 17a18 by two dimensional checkerboard dilution method in presence of anidulafungin. The method in brief: as §1
For test [15], the system named is Candida albicans. As to the kind of experiment: Antibiofilm activity against Candida albicans ATCC 10231 at 0.1 uM to 100 mM after 48 hrs by XTT reduction assay relative to control. Also on record: scale not given: the % may be the effect or the level left. The procedure, abridged: as §1
Test [16] relates to Meyerozyma guilliermondii. As to the kind of experiment: Antibiofilm activity against Candida guilliermondii ATCC 6260 at 1 mM after 24 hrs by XTT reduction assay relative to control. Also on record: scale not given: the % may be the effect or the level left. The procedure, abridged:
as §1

For test [17], the system named is Nakaseomyces glabratus. As to the kind of experiment: Antibiofilm activity against Candida glabrata 18a10 after 48 hrs by XTT reduction assay relative to control. Also on record: scale not given: the % may be the effect or the level left. The procedure, abridged: (§3)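 Biofilms grown on autoclaved PVC disks: 1·10^6 cfu ml-1 cells, adhesion 1.5 h at 37 °C shaking 100 rpm, PBS wash, then 48 h at 37 °C in RPMI 1640 (MOPS, pH 7). Metabolic activity read by XTT–menadione reduction, 2 h at 37 °C, supernatant formazan at 490 nm, relative to drug-free control; triplicate on different days.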

Test [18] relates to Nakaseomyces glabratus. As to the kind of experiment: Antibiofilm activity against Candida glabrata ATCC 15126 after 48 hrs by XTT reduction assay relative to control. Also on record: scale not given: the % may be the effect or the level left. The procedure, abridged: as §3
For test [19], the system named is Candida albicans. As to the kind of experiment: Antibiofilm activity against Candida albicans ATCC 90028 assessed as fractional inhibitory concentration by two dimensional checkerboard dilution method in presence of aspirin. The procedure, abridged: (§4)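 Preformed 48 h disk biofilms (RPMI 1640, MOPS pH 7, 37 °C), PBS-washed, exposed 24 h at 37 °C on rocker to two-dimensional checkerboard of anidulafungin plus NSAID in RPMI; NSAID final 0.1 µM to 100 mM. XTT reduction at 490 nm; SMIC = combination giving 50% metabolic reduction versus drug-free control; FIC index calculated; triplicate on different days.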

The subject of test [20] is Candida albicans. As to the kind of experiment: Antibiofilm activity against Candida albicans ATCC 90028 assessed as fractional inhibitory concentration by two dimensional checkerboard dilution method in presence of ibuprofen. The method in brief:
as §4

Test [21] deals with Meyerozyma guilliermondii. Description: Antibiofilm activity against Candida guilliermondii ATCC 6260 by two dimensional checkerboard dilution method in presence of ibuprofen. The procedure, abridged:
as §4

Test [22] concerns Candida albicans. Description: Antibiofilm activity against Candida albicans ATCC 10231 by two dimensional checkerboard dilution method in presence of aspirin. The method in brief:
as §4

Test [23] has as its system Candida albicans. As to the kind of experiment: Antibiofilm activity against Candida albicans ATCC 10231 by two dimensional checkerboard dilution method in presence of ibuprofen. The method in brief:
as §4

Test [24] concerns Meyerozyma guilliermondii. Description: Antibiofilm activity against Candida guilliermondii a410 assessed as fractional inhibitory concentration by two dimensional checkerboard dilution method in presence of diclofenac. The method in brief:
(§5)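 Biofilms were grown on PVC disks from 2 ml of a 1·10^6 cfu/ml cell suspension. Adhesion ran 1.5 h at 37 °C with shaking at 100 rpm. Disks were PBS-washed, then matured 48 h at 37 °C in RPMI 1640 (MOPS, pH 7). Biofilms were washed again and given 24 h at 37 °C of anidulafungin/NSAID checkerboard combinations (NSAID final 0.1 µM–100 mM). Read-out was XTT-menadione (2 h, 37 °C, 490 nm). SMIC was defined as 50% reduction versus drug-free control, from which FICI was calculated. Triplicates were run on different days.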

Test [25] deals with Candida albicans. Description: Antibiofilm activity against Candida albicans ATCC 10231 assessed as fractional inhibitory concentration by two dimensional checkerboard dilution method in presence of aspirin. The method in brief: as §4
The test system of test [26] is Candida albicans. As to the kind of experiment: Antibiofilm activity against Candida albicans ATCC 10231 after 48 hrs by XTT reduction assay relative to control. Also on record: scale not given: the % may be the effect or the level left. The procedure, abridged:
as §3

The subject of test [27] is Meyerozyma guilliermondii. As to the kind of experiment: Antibiofilm activity against Candida guilliermondii a410 assessed as fractional inhibitory concentration by two dimensional checkerboard dilution method in presence of aspirin. The method in brief: as §5
Test [28] concerns Meyerozyma guilliermondii. As to the kind of experiment: Antibiofilm activity against Candida guilliermondii a83 assessed as fractional inhibitory concentration by two dimensional checkerboard dilution method in presence of ibuprofen. The procedure, abridged:
as §5

Test [29] concerns Nakaseomyces glabratus. Description: Antibiofilm activity against Candida glabrata 18a10 assessed as fractional inhibitory concentration by two dimensional checkerboard dilution method in presence of diclofenac. The procedure, abridged:
as §4

In test [30] the test system is Meyerozyma guilliermondii. Description: Antibiofilm activity against Candida guilliermondii ATCC 6260 assessed as fractional inhibitory concentration by two dimensional checkerboard dilution method in presence of aspirin. The method in brief: as §4
Test [31] has as its system Candida albicans. Description: Antibiofilm activity against Candida albicans 17a18 assessed as fractional inhibitory concentration by two dimensional checkerboard dilution method in presence of ibuprofen. The method in brief: as §4
For test [32], the system named is Meyerozyma guilliermondii. Description: Antibiofilm activity against Candida guilliermondii a83 by two dimensional checkerboard dilution method in presence of diclofenac. The procedure, abridged: as §5
Test [33] concerns Meyerozyma guilliermondii. As to the kind of experiment: Antibiofilm activity against Candida guilliermondii a83 assessed as fractional inhibitory concentration by two dimensional checkerboard dilution method in presence of diclofenac. The procedure, abridged:
as §5

For `CC(C)Cc1ccc(C(C)C(=O)O)cc1` (configuration not stated) [IBUPROFEN], the MIC in test [1] turned out to be 200 µM; with Candida albicans [5], 1000 µM; with Nakaseomyces glabratus [7], 200 µM; in the test on Nakaseomyces glabratus [10], 40 µM; in the test on Candida albicans [12], 1000 µM; in the test on Candida albicans [13], 1000 µM. Besides, the MIC in the test with Candida albicans [14] is 50 µM. For the same molecule, the Activity in test [2] is on record as 64.43%; with Candida albicans [4] it was 25.62%; in the test on Candida albicans [8], 22.45%; in test [9], 56.78%. Besides, in test [3], the “fractional inhibitory concentration index (FICI)” value worked out at 0.3. The Ratio in the test on Candida albicans [6] is 0.05; with Nakaseomyces glabratus [11], 0.2.
`CC(=O)Oc1ccccc1C(=O)O` [ASPIRIN]: the MIC in test [1] is 200 µM; with Candida albicans [5], 10 µM; in the test with Nakaseomyces glabratus [7], 200 µM; with Nakaseomyces glabratus [10] it was 10 µM; in the test on Candida albicans [12], 200 µM; in the test with Candida albicans [13], 200 µM. Further, the MIC with Candida albicans [14] worked out at 10 µM. Also, the Activity in the test with Candida albicans [15] is on record as 49.21%; in the test on Candida albicans [4] it was 44.72%; in test [16], 54.12%; in [9], 46.22%. Further, in test [3], the “fractional inhibitory concentration index (FICI)” value is listed as 0.15. In addition, the Ratio with Candida albicans [6] and in the test on Nakaseomyces glabratus [11] was 0.05 throughout.
As to `O=C([O-])Cc1ccccc1Nc1c(Cl)cccc1Cl.[Na+]` [DICLOFENAC SODIUM], the MIC in [1] is 100000 µM; in the test with Candida albicans [5], 5000 µM; with Nakaseomyces glabratus [7] it was 100000 µM; with Nakaseomyces glabratus [10] it was 20000 µM; in the test on Candida albicans [12], 100000 µM; in the test with Candida albicans [13], 100000 µM. Further, the MIC in the test on Candida albicans [14] was found to be 5000 µM. Besides, the Activity in the test on Candida albicans [15] was determined as 53.57%; in the test on Candida albicans [8] it was 50.25%; in [9], 57.87%. Besides, the “fractional inhibitory concentration index (FICI)” value in test [3] is given as 0.45. Moreover, the Ratio was 0.05 in the test on Candida albicans [6] and 0.2 in the test with Nakaseomyces glabratus [11].
For the molecule `CCCCCOc1ccc(-c2ccc(-c3ccc(C(=O)N[C@@H]4C[C@@H](O)[C@@H](O)NC(=O)[C@@H]5[C@@H](O)[C@@H](C)CN5C(=O)[C@H]([C@@H](C)O)NC(=O)[C@H]([C@H](O)[C@@H](O)c5ccc(O)cc5)NC(=O)[C@@H]5C[C@@H](O)CN5C(=O)[C@H]([C@H](C)O)NC4=O)cc3)cc2)cc1`, the Activity in the test on Nakaseomyces glabratus [17] came to 37.42%; in the test on Nakaseomyces glabratus [18] it was 27.41%; in the test with Candida albicans [26], 33.98%. Besides, the Ratio stood at 0.05 with Candida albicans [19]; 0.2 with Candida albicans [20]; 0.05 in test [24]; 0.05 with Candida albicans [25]; 0.05 in test [27]; 0.05 in test [28]. In addition, the Ratio in the test on Nakaseomyces glabratus [29] is given as 0.1; in test [30] it was 0.05; in the test on Candida albicans [31] it was 0.2; in test [33] it was 0.1. Moreover, the MIC came to 0.4 µg/mL in test [21]; 2 µg/mL in [1]; 0.1 µg/mL in the test on Candida albicans [22]; 0.4 µg/mL with Candida albicans [23]; 2 µg/mL in the test on Nakaseomyces glabratus [7]; 0.2 µg/mL in test [32]. Further, the MIC in the test with Candida albicans [12] and in the test on Candida albicans [13] was 2 µg/mL throughout.
